Measurements of several laboratories.
Compare with care: the assays were run in different laboratories.
MTNR1A: Melatonin receptor type 1A (MTNR1A, Homo sapiens, UniProt P48039)
BMP2K: BMP-2-inducible protein kinase (BMP2K, Homo sapiens, UniProt Q9NSY1)
Grm1: Metabotropic glutamate receptor 1 (Grm1, Rattus norvegicus, UniProt P23385)
murC: UDP-N-acetylmuramate--L-alanine ligase (murC, Escherichia coli K-12, UniProt P17952)
Trypanothione synthetase: Trypanothione synthetase (Trypanosoma cruzi, UniProt Q9GT49)
HTR2C: 5-hydroxytryptamine receptor 2C (HTR2C, Homo sapiens, UniProt P28335)
BRWD3: BRWD3 (Homo sapiens, UniProt Q6RI45)

COc1cc(I)c2[nH]cc(CCNC(C)=O)c2c1
Emax (MTNR1A; β-arrestin recruitment, agonist; CHO-K1; 90 min): 95%

Cc1nn(CC(F)(F)F)cc1Nc1ncc(C2CC2)c(NCCCNC(=O)C2CCC2)n1
remaining activity (BMP2K; enzyme activity, inhibitor, radiometric; 1 µM): 73%

Cc1cccnc1C(=O)Nc1ccc(N2C(=O)c3cccc(Cl)c3C2=O)c(Cl)c1
Emax (Grm1; calcium signal, positive allosteric modulator; T-REx-293): 118%

N#Cc1ccc(COc2ccccc2C=NNS(=O)(=O)c2ccc3ccccc3c2)cc1
remaining activity (murC; enzyme activity, inhibitor, absorbance; 100 µM): 36%

NCCCCNC(=O)CN1C(=O)Cc2c([nH]c3ccc(Br)cc23)-c2ccc(Cl)cc21
inhibition (Trypanothione synthetase; enzyme activity, inhibitor, absorbance; 30 µM): 6.7%

Cc1ccc(C(=O)Nc2ccc(CN3CCN(C)CC3)c(C(F)(F)F)c2)cc1C#Cc1cnc2cccnn12
remaining signal (Ephrin type-B receptor 6 (EPHB6, Homo sapiens, UniProt O15197); cell-free assay; 23.5 nM): 85%

COc1cc(NC(C)=O)c(Cl)cc1C(=O)Nc1nccs1
inhibition (HTR2C; ligand displacement, radioligand; 10 µM): 48.8%

O=C(NCCCNc1nc(Nc2cccc(NC(=O)N3CCCC3)c2)ncc1I)c1cccs1
remaining activity (BMP2K; enzyme activity, inhibitor, radiometric; 1 µM): 1%

NC(=O)CN1C(=O)Cc2c([nH]c3ccc(Br)cc23)-c2ccc(Cl)cc21
inhibition (Trypanothione synthetase; enzyme activity, inhibitor, absorbance; 30 µM): 5.2%

NS(=O)(=O)c1ccc(CNc2nc(Nc3cccc(NC(=O)N4CCCC4)c3)ncc2Br)cc1
remaining activity (BMP2K; enzyme activity, inhibitor, radiometric; 1 µM): 1%

CCCOc1ccc(OC)c(F)c1C(=O)c1ccc(C(=O)N[C@@H]2CNC[C@H]2NC(=O)c2ccc3[nH]ncc3c2)cc1
remaining activity (Rho-associated protein kinase 2 (ROCK2, Homo sapiens, UniProt O75116); enzyme activity, inhibitor; 10 µM): 3%

O=C(NCCCNc1nc(Nc2cccc(NC(=O)N3CCCC3)c2)ncc1C1CC1)C1CCC1
remaining activity (BMP2K; enzyme activity, inhibitor, radiometric; 1 µM): 8%

COc1cc2c(CCNC(C)=O)c(I)[nH]c2cc1[N+](=O)[O-]
Emax (MTNR1A; GTPγS binding, agonist, radiometric; cell membranes): 72%

CCN(Cc1ccccc1C(F)(F)F)C(=O)C1CCN(S(=O)(=O)c2ccc3[nH]ncc3c2)CC1
inhibition (B2 bradykinin receptor (BDKRB2, Homo sapiens, UniProt P30411); ligand displacement, radioligand; 10 µM): 11%

COc1ccc2[nH]cc(CCNC(C)=O)c2c1I
Emax (MTNR1A; β-arrestin recruitment, agonist; CHO-K1; 90 min): 91%

FC(F)(F)Oc1cccc(-c2cnc3ccc(-c4ccncc4)nn23)c1
activity vs control (Serine/threonine-protein kinase SIK3 (SIK3, Homo sapiens, UniProt Q9Y2K2); enzyme activity, inhibitor, radiometric; 1 µM): 93%

COc1ccc2ncn(CCNC(C)=O)c2c1
Emax (MTNR1A; β-arrestin recruitment, agonist; CHO-K1; 90 min): 92%

O=C(c1ccc(F)cc1)N(Cc1ccccc1)C1CCCCC1
inhibition (Substance-P receptor (TACR1, Homo sapiens, UniProt P25103); cell-free assay; 10 µM): 20%

Cc1cc2c(cc1N1C(=O)c3cccc4c(Cl)ccc(c34)C1=O)n(C)c(=O)n2C
ΔTm (BRWD3; thermal stability, DSF; 10 µM): -0.5 °C

O=C(Nc1ccc(S(=O)(=O)N2CCC(Cl)CC2)cc1)c1ccc([N+](=O)[O-])o1
inhibition (MTNR1A; ligand displacement, radioligand; 10 µM): 8%

O=C(Nc1ccc(C=NNS(=O)(=O)c2ccc3ccccc3c2)cc1)c1ccc([N+](=O)[O-])cc1
remaining activity (murC; enzyme activity, inhibitor, absorbance; 50 µM): 71%

O=C(CN1C(=O)Cc2c([nH]c3ccc(Br)cc23)-c2ccc(Cl)cc21)Nc1ccccc1
inhibition (Trypanothione synthetase; enzyme activity, inhibitor, absorbance; 30 µM): 29.6%

Cc1nn(CC(F)(F)F)cc1Nc1ncc(Br)c(NCc2ccc(S(N)(=O)=O)cc2)n1
remaining activity (BMP2K; enzyme activity, inhibitor, radiometric; 1 µM): 30%

CNC(=O)CN1C(=O)Cc2c([nH]c3ccc(Br)cc23)-c2ccc(Cl)cc21
inhibition (Trypanothione synthetase; enzyme activity, inhibitor, absorbance; 30 µM): 22.8%

Oc1ccc(-c2nc(-c3ccncc3)c(-c3ccc(F)cc3)[nH]2)cc1
ΔTm (BRWD3; thermal stability, DSF; 10 µM): 0.66 °C

COc1cc2c(CCNC(C)=O)c[nH]c2cc1I
Emax (MTNR1A; β-arrestin recruitment, agonist; CHO-K1; 90 min): 101%

CN(C)C1CCN(CC#Cc2nn(C3CCCC3)c3nc(NCc4ccccc4)ncc23)C1 (stereo not drawn)
inhibition (Testis-specific serine/threonine-protein kinase 1 (TSSK1B, Homo sapiens, UniProt Q9BXA7); enzyme activity, inhibitor, FRET; 1 µM): -2%

N#Cc1ccc(COc2ccccc2C=NNS(=O)(=O)Cc2ccccc2F)cc1
remaining activity (murC; enzyme activity, inhibitor, absorbance; 100 µM): 59%

NS(=O)(=O)c1ccc(CNc2ccnc(Nc3cccc(NC(=O)N4CCCC4)c3)n2)cc1
remaining activity (BMP2K; enzyme activity, inhibitor, radiometric; 1 µM): 80%

Cc1cccnc1C(=O)Nc1ccc(N2C(=O)c3ccccc3C2=O)c(Cl)c1
Emax (Grm1; calcium signal, positive allosteric modulator; T-REx-293): 109%

CCc1ccc2scc(CCNC(C)=O)c2c1
Emax (MTNR1A; β-arrestin recruitment, agonist; CHO-K1; 90 min): 75%

Nc1ncnc2occ(-c3ccc(NC(=O)Nc4cc(C(F)(F)F)ccc4F)cc3)c12
remaining signal (Receptor-type tyrosine-protein kinase FLT3 (FLT3, Homo sapiens, UniProt P36888, N841I); cell-free assay, inhibitor; 20 µM): 0.75%

O=C(Nc1ccc(C=NNS(=O)(=O)c2ccc3ccccc3c2)cc1)c1ccccc1Br
remaining activity (murC; enzyme activity, inhibitor, absorbance; 100 µM): 41%

Cc1nn(CC(F)(F)F)cc1Nc1ncc(Br)c(NCCc2cnc[nH]2)n1
remaining activity (BMP2K; enzyme activity, inhibitor, radiometric; 1 µM): 47%

COc1ccc2c(c1)C(CNC(N)=O)Cc1ccccc1C2 (stereo not drawn)
Emax (MTNR1A; GTPγS binding, agonist, radiometric; cell membranes): 8%

O=C(c1ccc(Cl)cc1)N(Cc1ccccc1)C1CCCCC1
inhibition (HTR2C; ligand displacement, radioligand; 10 µM): -5.5%
